In the library only some 3.1% were active in any assay of this set; here they are far more common.
NadD block = NadD (S. aureus) enzyme inhibition; purified NadD enzyme, colorimetric absorbance read-out; inhibition, % at 20 µM; 0.78% of 360,000 active; in the data active = inhibition above about 26%
PP1 counter = PP1-alpha (human) inhibition in PP5 counter-screen | AID 2235 | 0.9% of 320,000 active | inhibition, % at 6.7 µM | P62136 | purified PP1alpha, OMFP fluorescence;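 active = inhibition above the mean inhibition of all tested compounds plus 3 SD, computed separately for each screening campaign, cut at about 15% in these data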
Myeloid diff MLP = compounds promoting myeloid differentiation. ER-HoxA9 myeloid progenitors, lysozyme-GFP differentiation, flow cytometry. 1% of 360,000 active. AID 624256. calls only at 10 µM;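 active = normalized GFP-positive differentiation at or above the plate's own cutoff, the solvent-only control mean plus 3 SD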;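 note: cells exposed to compound for four days before flow analysis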
HCV core dimer = HCV core protein dimerization inhibition; AID 1899; inhibition, % at 5 µM; TR-FRET GST/Flag-core106 dimerization, 1536-well; 0.33% of 300,000 active;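 active = inhibition above the mean of all tested compounds plus 3 SD, set per screening campaign, cut at about 45% in these data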
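Test system: GST/Flag-tagged HCV core106 proteins; Medium: KF-containing HEPES buffer, pH 7.45, DTT, CHAPS, BSA; Times: compound-protein-antibody incubation 4 h at 22.5 °C; Detection: TR-FRET 671 and 617 nm emission; Benchmarks: wells lacking GST-core106 and wells with excess unlabelled core106.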
CTSL1 counter = blocks F. hepatica cathepsin L1 in PFM18AAP counter-screen; recombinant F. hepatica cathepsin L1, Z-Leu-Arg-MCA fluorescence; inhibition, % at 5.96 µM; 0.49% of 300,000 active;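 active = inhibition above the mean of all tested compounds plus 3 SD, set per screening campaign, cut at about 17% in these data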
PP5 primary = blocks human protein phosphatase 5 activity | P53041 | purified PP5c, OMFP substrate fluorescence | inhibition, % at 6.7 µM | 0.18% of 320,000 active | AID 1987;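 active = inhibition above the campaign's mean inhibition across all tested compounds plus 3 SD, cut at about 9.5% in these data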
Target sequence (P53041 whole entry, looked up): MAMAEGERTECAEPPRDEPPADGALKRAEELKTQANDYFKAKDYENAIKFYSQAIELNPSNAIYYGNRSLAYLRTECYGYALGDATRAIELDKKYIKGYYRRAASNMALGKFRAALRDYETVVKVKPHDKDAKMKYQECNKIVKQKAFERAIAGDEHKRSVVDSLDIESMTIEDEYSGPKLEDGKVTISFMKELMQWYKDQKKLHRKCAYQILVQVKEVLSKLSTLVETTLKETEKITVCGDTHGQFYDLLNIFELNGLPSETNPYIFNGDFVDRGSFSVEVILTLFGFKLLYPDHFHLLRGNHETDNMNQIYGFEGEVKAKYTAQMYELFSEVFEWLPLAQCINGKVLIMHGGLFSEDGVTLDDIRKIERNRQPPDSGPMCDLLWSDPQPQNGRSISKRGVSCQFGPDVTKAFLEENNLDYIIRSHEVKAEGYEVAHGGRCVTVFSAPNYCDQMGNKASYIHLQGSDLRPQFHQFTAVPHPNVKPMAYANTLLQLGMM
Myeloid diff CP1 = compounds promoting myeloid differentiation. 2% of 2,300 active. AID 651706. ER-HoxA9 myeloid progenitors, GFP/Mac1 double-positive flow. calls only. shares compounds with Myeloid diff MLP;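 active = share of green or green-and-red cells above 9 and 9% in run 1 or 4 and 3% in run 2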
GFP autofluor = flagged as fluorescent in myeloid differentiation counter-screen | shares compounds with Myeloid diff MLP | ER-HoxA9 myeloid progenitors, no estrogen, GFP autofluorescence flow cytometry; vehicle wells 0%, positive control 100% | fluorescence response, % (test concentration not listed) | 7.4% of 2,300 active;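 active = over 5% cells positive for green fluorescent reporter, or over 2% positive for both it and APC stain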
Large screens that a line does not name were inactive (follow-up assays come after a bar, where shown).

CCOP(=O)(OCC)C(NC(=O)Nc1ccc(C)cc1)C(N)=O (stereo not drawn)	Myeloid diff MLP active | Myeloid diff CP1 inactive | GFP autofluor inactive
CCCn1cc(S(=O)(=O)CC(=O)NC2CCCCC2)c2ccccc21	none (no result: Myeloid diff MLP) | Myeloid diff CP1 inactive | GFP autofluor inactive
CCCCN(C(=O)c1ccc([N+](=O)[O-])o1)c1c(N)n(CCCC)c(=O)[nH]c1=O	Myeloid diff MLP active | Myeloid diff CP1 inactive | GFP autofluor inactive
C#CCNC(=O)C[C@@H]1C[C@@]2(C(=O)OC)CCCCC=C2N(CCCCCCCC)C1=O	none (no result: PP1 counter, HCV core dimer, CTSL1 counter, PP5 primary)
COc1ccc(-c2ccnc3nc(N4CCOCC4)nn23)cc1	none
COc1cccc(NC(=S)Nc2cccc3ccccc23)c1	none | Myeloid diff CP1 inactive | GFP autofluor inactive
COc1ccccc1C(=O)NCCC(=O)N1CC(=O)Nc2ccccc21	Myeloid diff MLP active | Myeloid diff CP1 inactive | GFP autofluor inactive
COc1ccc(CNC(=O)[C@@H]2CC=C[C@@H]3CCN(Cc4ccc(Cl)c(Cl)c4)C(=O)[C@@H]32)cc1	none
Fc1ccc(Nc2nc(NCc3cccs3)nc3ccsc23)cc1	none (no result: PP1 counter, HCV core dimer, CTSL1 counter, PP5 primary)
COc1ccccc1/C=N\Nc1cn[nH]c(=O)c1Cl	none
CC1(C)OC(=O)N(CCc2ccccc2)C1(C)O (stereo not drawn)	none | Myeloid diff CP1 inactive | GFP autofluor inactive
Cn1c(=O)c2cc(NC(=O)NCc3ccc(F)cc3)ccc2n1C/C=C/c1ccccc1	Myeloid diff MLP active (no result: PP1 counter, HCV core dimer, CTSL1 counter, PP5 primary) | Myeloid diff CP1 active | GFP autofluor inactive
O=C(CCNC(=O)C1CCN(S(=O)(=O)c2ccc(F)cc2)CC1)NCc1cccc(Cl)c1	none
Cc1nc(SCC(=O)NCC2CCCO2)c2cc(-c3ccccc3)sc2n1 (stereo not drawn)	none (no result: HCV core dimer, CTSL1 counter) | Myeloid diff CP1 inactive | GFP autofluor inactive
CC1(C)CC(N2CCCC2)=CC(=[N+]2CCCCCC2)C1	none
CCOC(=O)c1ccc(N=c2sc(C(=O)OC)cc(=O)n2C2CC2)cc1	none | Myeloid diff CP1 inactive | GFP autofluor inactive
O=C1CN(C(=O)COC(=O)CCSc2ccccc2Cl)c2ccccc2N1	Myeloid diff MLP active | Myeloid diff CP1 inactive | GFP autofluor inactive
COc1ccc(C(=O)NC(=S)Nc2ccc3[nH]c(=O)[nH]c3c2)c(OC)c1	none
O=C(Nc1ccc(Br)cn1)c1cccc(-c2cc3ccccc3oc2=O)c1	none
CC12C(=O)N(CCC(=O)O)C(=O)C1C1C=CC2C1 (stereo not drawn)	Myeloid diff MLP active | Myeloid diff CP1 inactive | GFP autofluor inactive
CC(=O)Nc1ccc(-c2ccnc3c2CC(C(=O)Nc2cccc(N(C)C)c2)O3)cc1 (stereo not drawn)	Myeloid diff MLP active (no result: PP1 counter, HCV core dimer, CTSL1 counter, PP5 primary) | Myeloid diff CP1 inactive | GFP autofluor inactive
CCC(C)N(C(=O)Cn1nnc(-c2ccc(F)cc2)n1)C1CCS(=O)(=O)C1 (stereo not drawn)	none (no result: Myeloid diff MLP)
COc1ccc(-n2c(=O)c(CCC(=O)N3CCN(c4ccccc4O)CC3)nc3ccccc32)cc1	none | Myeloid diff CP1 inactive | GFP autofluor 6.7
Nc1nccc(NCCSCc2ccccc2)n1	Myeloid diff MLP active (no result: PP1 counter, HCV core dimer, CTSL1 counter, PP5 primary) | Myeloid diff CP1 inactive | GFP autofluor inactive
CCOc1ccc(S(=O)(=O)Nc2cccc(C(=O)NCCCN3CCCC3=O)c2)cc1	none (no result: HCV core dimer, CTSL1 counter) | Myeloid diff CP1 inactive | GFP autofluor inactive
CC1=C(C(=O)OC(C)C)C(c2cccs2)N2C(=O)CCSC2=N1 (stereo not drawn)	none | Myeloid diff CP1 inactive | GFP autofluor inactive
S=c1[nH]nc(-c2ccccc2)n1/N=C/c1cccc(Br)c1	none
Cc1ccc(-c2noc(COC(=O)c3ccco3)n2)cc1	none (no result: HCV core dimer, CTSL1 counter)
CNc1cncc(-c2cccc(C(=O)NC3CC3)c2)n1	none (no result: PP1 counter, HCV core dimer, CTSL1 counter, PP5 primary)
Cc1ccc(S(=O)(=O)N2CCN(CC(=O)Nc3ccc(N4CCOCC4)cc3)CC2)cc1C	none
COc1ccc(C(C)(O)c2nc(-c3ccc(F)cc3OC)cs2)cc1 (stereo not drawn)	none (no result: PP1 counter, HCV core dimer, CTSL1 counter, PP5 primary) | Myeloid diff CP1 inactive | GFP autofluor inactive
O=C(NCc1ccco1)c1ccc(S(=O)(=O)N2CCCCC2)cc1	none
COC(=O)c1cn(CC(C)n2c(=O)c3ccccc3n2Cc2cc(C(C)C)no2)nn1 (stereo not drawn)	none (no result: NadD block, PP1 counter, HCV core dimer, CTSL1 counter, PP5 primary)
COc1ccc([C@H]2C[C@H](n3cc(C4CC4)nn3)[C@@H](O)CN2CC2CCCCC2)cc1	none (no result: PP1 counter, HCV core dimer, CTSL1 counter, PP5 primary)
COC(=O)c1ccc(Nc2cc(C)nc3ccc(C)cc23)cc1	Myeloid diff MLP active | Myeloid diff CP1 inactive | GFP autofluor inactive
Cc1ccc(SC2=C(C(=O)O)CCCC2)cc1	none
CCOC(=O)c1sc2nc(-c3ccccc3)ccc2c1N	none
CSC1=NSC2=NC(=O)/C(=C/c3coc4ccc(O)cc4c3=O)C(=N)N12	Myeloid diff MLP active | Myeloid diff CP1 inactive | GFP autofluor inactive
COc1ccc(CCN2CC(C(=O)NCc3ccon3)CCC2=O)cc1 (stereo not drawn)	none (no result: PP1 counter, HCV core dimer, CTSL1 counter, PP5 primary)
CCOC(=O)c1sc(NC(C)=O)nc1C	none
CN(Cc1cn(Cc2ccccc2)nn1)C1CN(Cc2cn(Cc3ccccc3)nn2)S(=O)(=O)C1 (stereo not drawn)	none (no result: PP1 counter, HCV core dimer, CTSL1 counter, PP5 primary)
CC(C)c1nc(SCC(=O)N2CCCC2)c2c(=O)n(C)c(=O)n(C)c2n1	Myeloid diff MLP active | Myeloid diff CP1 inactive | GFP autofluor inactive
Cc1ccc(SCC(=O)Nc2ccc(N3CCOCC3)cc2)cc1C	none (no result: HCV core dimer, CTSL1 counter)
C#CC[N+]1(CC#Cc2cccc(C)c2)CCCCC1	none | Myeloid diff CP1 inactive | GFP autofluor inactive
COc1cc(CC(=O)OCC(=O)c2c[nH]c3ccccc23)cc(OC)c1OC	none (no result: HCV core dimer, CTSL1 counter) | Myeloid diff CP1 inactive | GFP autofluor 9.7
